Experimental data published in ChEMBL document CHEMBL1143122, “Novel analogs of D-e-MAPP and B13. Part 1: synthesis and evaluation as potential anticancer agents” (Bioorg Med Chem, 2008).

Experiments:
U-251 = experiment: Antiproliferative activity against human U251 cells after 48 hrs; format: functional; details: U-251, 48 h
Outline: (§1)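 NCI 60-cell-line screen. Lines grown in RPMI 1640 with 5% fetal bovine serum and 2 mM L-glutamine, plated at 5,000–40,000 cells/well according to doubling time, left 24 h at 37 °C in 5% CO2. Drug stocks in DMSO at 400-fold the top final concentration. Five 10-fold dilutions, 10−4 to 10−8 M, incubated 48 h. Growth read spectrophotometrically as net protein; GI50 taken as 50% reduction.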

LOX IMVI = experiment: Antiproliferative activity against human LOXIMVI cells after 48 hrs; format: functional
Outline: (§2)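 NCI 60-cell screen. Cells were grown in RPMI 1640 with 5% FBS and 2 mM L-glutamine, then plated at 5,000–40,000 cells/well according to doubling time and preincubated for 24 h at 37 °C in 5% CO2. Compounds were dissolved in DMSO at 400× the top final concentration and tested at five 10-fold dilutions from 10−4 to 10−8 M for 48 h. Growth was read spectrophotometrically; GI50 is 50% net protein reduction.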

M14 = experiment: Antiproliferative activity against human M14 cells after 48 hrs; format: functional; details: M14, 48 h; outline: as §2
SK-MEL-28 = experiment: Antiproliferative activity against human SKMEL28 cells after 48 hrs; format: functional; details: SK-MEL-28, 48 h; outline: as §2
SK-MEL-5 = experiment: Antiproliferative activity against human SKMEL5 cells after 48 hrs; format: functional; details: SK-MEL-5, 48 h; outline: as §2
UACC-257 = experiment: Antiproliferative activity against human UACC257 cells after 48 hrs; format: functional; details: UACC-257, 48 h; outline: as §1
IGROV-1 = experiment: Antiproliferative activity against human IGROV1 cells after 48 hrs; format: functional; details: IGROV-1, 48 h; outline: as §2
OVCAR-3 = experiment: Antiproliferative activity against human OVCAR-3 cells after 48 hrs; format: functional; details: OVCAR-3, 48 h; outline: as §2
OVCAR-4 = experiment: Antiproliferative activity against human OVCAR4 cells after 48 hrs; format: functional; details: OVCAR-4, 48 h; outline: as §2
SK-OV-3 = experiment: Antiproliferative activity against human SKOV3 cells after 48 hrs; format: functional; details: SK-OV-3, 48 h; outline: as §2
ACHN = experiment: Antiproliferative activity against human ACHN cells after 48 hrs; format: functional; outline: as §2
UO-31 = experiment: Antiproliferative activity against human UO31 cells after 48 hrs; format: functional; details: UO-31, 48 h; outline: as §1
PC-3 = experiment: Antiproliferative activity against human PC3 cells after 48 hrs; format: functional; details: PC-3, 48 h; outline: as §2
DU-145 = experiment: Antiproliferative activity against human DU145 cells after 48 hrs; format: functional; details: DU-145, 48 h; outline: as §2
Hs-578T = experiment: Antiproliferative activity against human HS578T cells after 48 hrs; format: functional; outline: as §2
MDA-MB-435 = experiment: Antiproliferative activity against human MDA-MB-435 cells after 48 hrs; format: functional; details: Homo sapiens, MDA-MB-435, 48 h; outline: as §2
T47D = experiment: Antiproliferative activity against human T47D cells after 48 hrs; format: functional; outline: as §1
HOP-62 = experiment: Antiproliferative activity against human HOP62 cells after 48 hrs; format: functional; details: HOP-62, 48 h; outline: as §2
HOP-92 = experiment: Antiproliferative activity against human HOP92 cells after 48 hrs; format: functional; details: HOP-92, 48 h; outline: as §2
NCI-H522 = experiment: Antiproliferative activity against human NCI-H522 cells after 48 hrs; format: functional; details: NCI-H522, 48 h; outline: as §2
HCC 2998 = experiment: Antiproliferative activity against human HCC2998 cells after 48 hrs; format: functional; details: HCC 2998, 48 h; outline: as §2
HT-29 = experiment: Antiproliferative activity against human HT29 cells after 48 hrs; format: functional; details: HT-29, 48 h; outline: as §2
KM12 = experiment: Antiproliferative activity against human KM12 cells after 48 hrs; format: functional; details: Homo sapiens, KM12, 48 h; outline: as §2
SW-620 = experiment: Antiproliferative activity against human SW620 cells after 48 hrs; format: functional; details: SW-620, 48 h; outline: as §1
SF-268 = experiment: Antiproliferative activity against human SF268 cells after 48 hrs; format: functional; details: SF-268, 48 h; outline: as §2
SF-539 = experiment: Antiproliferative activity against human SF539 cells after 48 hrs; format: functional; details: SF-539, 48 h; outline: as §2
SNB-19 = experiment: Antiproliferative activity against human SNB19 cells after 48 hrs; format: functional; details: SNB-19, 48 h; outline: as §2
SNB-75 = experiment: Antiproliferative activity against human SNB75 cells after 48 hrs; format: functional; details: SNB-75, 48 h; outline: as §2
MCF7 = experiment: Antiproliferative activity against human MCF7 cells after 48 hrs; format: functional, cell-based; details: MCF7, 48 h
CCRF-CEM = experiment: Antiproliferative activity against human CCRF-CEM cells after 48 hrs; format: functional; outline: as §2
K562 = experiment: Antiproliferative activity against human K562 cells after 48 hrs; format: functional; details: K562, 48 h; outline: as §2
A549 = experiment: Antiproliferative activity against human A549 cells after 48 hrs; format: functional; details: A549, 48 h; outline: as §2
[1] = Antiproliferative activity against human […] cells after 48 hrs; format: functional; outline: as §2
[2] = read-out: Log LC50 (the source's name) (converted)

SMILES: CCCCCCCCCCCCCCN[C@H](CO)[C@H](O)c1ccccc1
- GI50 (U-251): 1.78 µM
- CC50 (U-251; [2]): 5.62 µM
- TGI (U-251; read-out: Log TGI (converted)): 3.16 µM
- GI50 (LOX IMVI): 1.78 µM
- LC50 (LOX IMVI): 5.75 µM
- TGI (LOX IMVI; read-out: Log TGI (converted)): 3.16 µM
- GI50 (M14): 1.86 µM
- LC50 (M14): 5.89 µM
- TGI (M14; read-out: Log TGI (converted)): 3.31 µM
- GI50 (SK-MEL-28): 1.82 µM
- LC50 (SK-MEL-28): 5.62 µM
- TGI (SK-MEL-28; read-out: Log TGI (converted)): 3.24 µM
- GI50 (SK-MEL-5): 2.14 µM
- TGI (SK-MEL-5; read-out: Log TGI (converted)): 4.07 µM
- GI50 (UACC-257): 1.7 µM
- CC50 (UACC-257; [2]): 7.24 µM
- TGI (UACC-257; read-out: Log TGI (converted)): 3.47 µM
- GI50 (IGROV-1): 1.55 µM
- TGI (IGROV-1; read-out: Log TGI (converted)): 3.24 µM
- GI50 (OVCAR-3): 1.91 µM
- TGI (OVCAR-3; read-out: Log TGI (converted)): 4.07 µM
- GI50 (OVCAR-4): 1.91 µM
- TGI (OVCAR-4; read-out: Log TGI (converted)): 3.8 µM
- GI50 (SK-OV-3): 6.76 µM
- CC50 (SK-OV-3; [2]): 79.4 µM
- TGI (SK-OV-3; read-out: Log TGI (converted)): 24.5 µM
- GI50 (ACHN): 1.74 µM
- CC50 (ACHN; [2]): 5.62 µM
- TGI (ACHN; read-out: Log TGI (converted)): 3.16 µM
- GI50 (UO-31): 3.8 µM
- LC50 (UO-31): 79.4 µM
- TGI (UO-31; read-out: Log TGI (converted)): 17.8 µM
- GI50 (PC-3): 1.58 µM
- LC50 (PC-3): 5.5 µM
- TGI (PC-3; read-out: Log TGI (converted)): 2.95 µM
- GI50 (DU-145): 1.66 µM
- CC50 (DU-145; [2]): 6.17 µM
- TGI (DU-145; read-out: Log TGI (converted)): 3.16 µM
- GI50 (Hs-578T): 2.82 µM
- LC50 (Hs-578T): > 100 µM
- TGI (Hs-578T; read-out: Log TGI (converted)): 6.46 µM
- GI50 (MDA-MB-435): 1.78 µM
- LC50 (MDA-MB-435): 5.62 µM
- TGI (MDA-MB-435; read-out: Log TGI (converted)): 3.16 µM
- GI50 (T47D): 1.91 µM
- TGI (T47D; read-out: Log TGI (converted)): 3.63 µM
- GI50 (HOP-62): 1.48 µM
- CC50 (HOP-62; [2]): 5.37 µM
- TGI (HOP-62; read-out: Log TGI (converted)): 2.82 µM
- GI50 (HOP-92): 1.41 µM
- LC50 (HOP-92): 5.89 µM
- TGI (HOP-92; read-out: Log TGI (converted)): 2.88 µM
- GI50 (NCI-H522): 2 µM
- TGI (NCI-H522; read-out: Log TGI (converted)): 3.8 µM
- GI50 (HCC 2998): 1.66 µM
- CC50 (HCC 2998; [2]): 5.62 µM
- TGI (HCC 2998; read-out: Log TGI (converted)): 3.09 µM
- GI50 (HT-29): 1.7 µM
- LC50 (HT-29): 5.62 µM
- TGI (HT-29; read-out: Log TGI (converted)): 3.09 µM
- GI50 (KM12): 1.86 µM
- CC50 (KM12; [2]): 5.89 µM
- TGI (KM12; read-out: Log TGI (converted)): 3.31 µM
- GI50 (SW-620): 2.4 µM
- LC50 (concentration killing 50% of cells) (SW-620): > 100 µM
- GI50 (SF-268): 1.66 µM
- TGI (SF-268; read-out: Log TGI (converted)): 3.24 µM
- GI50 (SF-539): 1.55 µM
- LC50 (SF-539): 6.03 µM
- TGI (SF-539; read-out: Log TGI (converted)): 3.09 µM
- GI50 (SNB-19): 1.78 µM
- TGI (SNB-19; read-out: Log TGI (converted)): 3.24 µM
- GI50 (SNB-75): 2.29 µM
- CC50 (SNB-75; [2]): 27.5 µM
- TGI (SNB-75; read-out: Log TGI (converted)): 5.62 µM
- GI50 (MCF7): 1.82 µM
- TGI (MCF7; read-out: Log TGI (converted)): 3.31 µM
- GI50 (CCRF-CEM): 1.58 µM
- CC50 (CCRF-CEM; [2]): 7.94 µM
- TGI (CCRF-CEM; read-out: Log TGI (converted)): 3.55 µM
- GI50 (K562): 2.24 µM
- LC50 (K562): > 100 µM
- TGI (K562; read-out: Log TGI (converted)): 4.9 µM
- GI50 (A549): 1.7 µM
- CC50 (A549; [2]): 6.03 µM
- TGI (A549; read-out: Log TGI (converted)): 3.24 µM
- GI50 [1]: 3.16 µM
- LC50 [1]: 91.2 µM
- TGI ([1]; read-out: Log TGI (converted)): 17.4 µM
